From PubChem
Sampled rows, rich in hits. Any-hit rate of the full collection: about 3.4%.
VIM-2 inh – blocks Pseudomonas aeruginosa VIM-2 metallo-beta-lactamase; purified VIM-2, nitrocefin hydrolysis, epi-absorbance fluorescence; inhibition, % at 5.6 µM; hit rate 0.89% among 290,000; AID 1527;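 active = inhibition above the mean of all tested compounds plus 3 SD, cutoff set per screening run, cut at about 7.5% in these data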;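 also: red hydrolysis product quenches plate fluorescence so inhibitors raise well fluorescence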
MEKK3 PB1 HTS – modulators (inhibitors or enhancers) of MEK5 binding to human MEKK3 PB1 domain; binding response (% of control), % at 10 µM; AID 1529; bead-based flow cytometry, Alexa488-MEK5 binding to MEKK3; actives lie on both sides; 0 = blocked by unlabeled MEK5, 100 = vehicle; hit rate 1.4% among 290,000;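 active = binding response more than 3 SD above or below the average of its plate-row segment, actives on both sides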;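 also: Alexa488 bead fluorescence after subtracting the streptavidin-only scavenger bead signal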
Target sequence (Q99759 whole entry, looked up, the tested form may be a part): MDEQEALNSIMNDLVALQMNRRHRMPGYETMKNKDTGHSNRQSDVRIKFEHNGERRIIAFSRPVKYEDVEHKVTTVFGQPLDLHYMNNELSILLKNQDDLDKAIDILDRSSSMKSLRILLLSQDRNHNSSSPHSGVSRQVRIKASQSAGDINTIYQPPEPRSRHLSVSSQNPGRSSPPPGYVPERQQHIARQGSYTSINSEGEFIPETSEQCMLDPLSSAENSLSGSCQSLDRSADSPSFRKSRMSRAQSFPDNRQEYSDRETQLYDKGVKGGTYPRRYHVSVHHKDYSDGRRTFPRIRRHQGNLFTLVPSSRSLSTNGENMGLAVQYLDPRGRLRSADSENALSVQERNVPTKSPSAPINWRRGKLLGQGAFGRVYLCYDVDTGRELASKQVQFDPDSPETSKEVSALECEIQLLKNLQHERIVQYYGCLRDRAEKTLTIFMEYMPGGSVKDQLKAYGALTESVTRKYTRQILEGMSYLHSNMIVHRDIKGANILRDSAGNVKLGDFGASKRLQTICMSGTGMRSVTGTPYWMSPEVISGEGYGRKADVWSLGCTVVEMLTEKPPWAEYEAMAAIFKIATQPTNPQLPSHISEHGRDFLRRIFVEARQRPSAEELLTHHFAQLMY
MEKK2 WT-MEK5 – raises or lowers MEK5 binding to wildtype human MEKK2 PB1 domain | Q9Y2U5 | bead flow cytometry, Alexa488-MEK5 binding to MEKK2 WT; actives lie on both sides | binding response (% of control), % at 10 µM | hit rate 1.1% among 290,000; in the data active = binding response below about 67% or above about 130%
IMP-1 inh – inhibitors of Pseudomonas aeruginosa IMP-1 metallo-beta-lactamase | purified IMP-1, nitrocefin hydrolysis, epi-absorbance fluorescence | hit rate 0.45% among 290,000 | inhibition, % at 5.6 µM;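 active = inhibition above the mean plus 3 SD of all compounds in the same screening run, cut at about 4.5% in these data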
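Assay system: purified IMP-1; Quantity: IMP-1 0.2 nM before substrate addition; Medium: HEPES buffer pH 7.1 with ZnSO4 and Brij 35; Incubation: 15 min enzyme–compound preincubation, then 25 min nitrocefin reaction, 25 °C; Signal: fluorescence quenching readout, ex 480/em 530 nm; Controls: DMSO with and without IMP-1; Repeats: singlicate testing.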
MEKK2mut PB1 HTS – signal of MEK5 binding to mutant human MEKK2 PB1 domain | percent response, % at 10 µM | AID 1530 | hit rate 0.35% among 290,000 | bead flow cytometry, Alexa488-MEK5 binding to MEKK2 mutant; in the data active = percent response above about 24%, passing the limit was not always enough
MEKK2wt confirm – raises or lowers MEK5 binding to wildtype human MEKK2, retest; shares compounds with MEKK3 PB1 HTS; bead flow cytometry, Alexa488-MEK5 binding to MEKK2 WT; actives lie on both sides; binding response (% of control), % at 10 µM; hit rate 2.4% among 5,900; AID 1892; in the data active = binding response below about 16% or above about 210%; inactive = in between
MEKK2mut-MEK5 – signal of MEK5 binding to mutant human MEKK2, retest | hit rate 2% among 5,900 | bead flow cytometry, Alexa488-MEK5 binding to MEKK2 mutant | percent response, % at 10 µM | AID 1893 | shares compounds with MEKK3 PB1 HTS; in the data active = percent response mostly above about 71%, no sharp cut-off; inactive = mostly below about 38%;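 also: higher means compound restores mutant binding toward wildtype level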
MEKK3 confirm – confirmation of inhibitors of MEK5 binding to human MEKK3; binding response (% of control), % at 10 µM; bead flow cytometry, Alexa488-MEK5 binding to MEKK3; stronger effect = lower value; shares compounds with MEKK3 PB1 HTS; hit rate 1.8% among 5,900; AID 1894;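 active = binding response below 72% of control, or above a set upper limit, though filed actives all read lower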
Large screens that a line does not name were inactive (follow-up assays come after a bar, where shown); [ ] = dose if it differs, or a comment.

O=C(NN1CCOCC1)c1ccc(Cl)cc1	none
Cc1oc2ccc(O)cc2c1C(=O)OC(C)C	MEKK3 PB1 HTS 80[inhibitor] | MEKK2wt confirm inactive | MEKK2mut-MEK5 inactive | MEKK3 confirm inactive
Cc1cc(C)nc(-n2nc(C)cc2NC(=O)C(C)C)n1	none
Cc1ccc(C(=O)N/C(=C\c2cccs2)C(=O)NCCc2c[nH]c3ccccc23)cc1	MEKK3 PB1 HTS 129.0 | MEKK2wt confirm inactive | MEKK2mut-MEK5 inactive | MEKK3 confirm inactive
COc1ccc(C2c3ccc4ccccc4c3Oc3ncn(Cc4ccco4)c(=N)c32)cc1OC (configuration not stated)	MEKK2 WT-MEK5 161.0 | MEKK2wt confirm inactive | MEKK2mut-MEK5 inactive | MEKK3 confirm inactive
O=C(CSc1ccccc1)N/N=C/c1ccccc1O	none
Cc1nc(C)c(CCNC(=O)c2ccc(C(F)(F)F)cc2)s1	MEKK3 PB1 HTS 138.0 | MEKK2wt confirm inactive | MEKK2mut-MEK5 inactive | MEKK3 confirm inactive
Cc1c(/C=N\NC(=O)c2cccc(F)c2)cnn1C	none
CC(C)(C)c1ccc(C(=O)Nc2nnc(SCC(=O)NCC3CCCO3)s2)cc1 (configuration not stated)	none
COc1ccccc1NS(=O)(=O)c1cccc(NC(=O)Nc2ccccc2)c1	none
O=C(NCC1CCCO1)c1cccc(Oc2c(Cl)cccc2[N+](=O)[O-])c1 (configuration not stated)	none
O=C(Nc1ccccn1)c1ccc([N+](=O)[O-])cc1Cl	none
CSc1ccc(/C=C/C(=O)NC(=O)c2ccccc2O)cc1	MEKK3 PB1 HTS 128.0 | MEKK2wt confirm inactive | MEKK2mut-MEK5 inactive | MEKK3 confirm inactive
COc1cc(/C=C(/C#N)c2nc3ccccc3c(=O)[nH]2)ccc1O	MEKK3 PB1 HTS 140 | MEKK2wt confirm inactive | MEKK2mut-MEK5 inactive | MEKK3 confirm inactive
O=S(=O)(c1ccc(Cl)cc1)N1CCN(C2CCN(Cc3ccccc3)CC2)CC1	none
CC(C)(C)C(=O)COC(=O)c1cc2ccccc2cc1O	MEKK3 PB1 HTS 67[inhibitor] | MEKK2wt confirm inactive | MEKK2mut-MEK5 inactive | MEKK3 confirm inactive
CCOC(=O)c1c(NC(=O)CCC(=O)N2CCOCC2)sc2c1CC(C)(C)OC2	MEKK3 PB1 HTS 79.0[inhibitor] | MEKK2wt confirm inactive | MEKK2mut-MEK5 inactive | MEKK3 confirm inactive
CSCCC(NC(=O)c1cccc([N+](=O)[O-])c1)c1nc2ccccc2[nH]1 (configuration not stated)	none
Cc1cccc2[nH]c(CN(C)Cc3nc(CC4CC4)no3)nc12	none
Cc1ccc(C)c(S(=O)(=O)N2CCN(CC(=O)Nc3sccc3C#N)CC2)c1	MEKK3 PB1 HTS 162.0 | MEKK2wt confirm inactive | MEKK2mut-MEK5 inactive | MEKK3 confirm inactive
CC(c1ccccc1)N1CCn2c(nc3cc(NC(=O)c4cccs4)ccc32)C1 (configuration not stated)	MEKK3 PB1 HTS 19.0[inhibitor], MEKK2 WT-MEK5 35.0[inhibitor] | MEKK2wt confirm inactive | MEKK2mut-MEK5 inactive | MEKK3 confirm inactive
CCc1nnc(NS(=O)(=O)c2ccc(N=Cc3c(C)[nH]n(-c4ccc(C)c(C)c4)c3=O)cc2)s1	MEKK3 PB1 HTS 160 | MEKK2wt confirm inactive | MEKK2mut-MEK5 inactive | MEKK3 confirm inactive
COc1ccccc1CCc1nnc(CCC(=O)NC(C)Cc2cccnc2)o1 (configuration not stated)	MEKK3 PB1 HTS 47.0[inhibitor] | MEKK2wt confirm inactive | MEKK2mut-MEK5 inactive | MEKK3 confirm inactive
c1ccc2ncc(-n3cnnn3)cc2c1	none
CCc1cc(=O)oc2c3c(cc(OCC(=O)N[C@H](C(=O)O)[C@H](C)CC)c12)OC(C)(C)CC3	none
CCOC(=O)c1ccc(NC(=O)c2ccccc2[N+](=O)[O-])cc1	none
N#Cc1ccc(-c2cccnc2)nc1SCc1ccc(Cl)c(Cl)c1	none
